Results published in ChEMBL document CHEMBL1781911, “Verrucamides A-D, antibacterial cyclopeptides from Myrothecium verrucaria” (J Nat Prod, 2011).
≈ marks a conversion by molar mass, not a printed value. Square brackets hold non-standard residues; d marks the D form. Peptide text beside a SMILES is read from it. NMeT = CN[C@H](C(=O)O)[C@@H](C)O; aIle = CC[C@@H](C)[C@H](N)C(=O)O; dNMeF = CN[C@H](Cc1ccccc1)C(=O)O; NMeV = CN[C@H](C(=O)O)C(C)C; NMeS = CN[C@@H](CO)C(=O)O; dNMeA = CN[C@H](C)C(=O)O

Tested on: Staphylococcus aureus
Assay: Antibacterial activity against Staphylococcus aureus Col CGMCC 1.2465 after 24 hrs by NCCLS […] method
Type: functional, organism-based
Conditions: COL CGMCC 1.2465, 24 h
Procedure, shortened: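 Broth microdilution in triplicate per NCCLS guidance; strain grown in Mueller-Hinton broth, 3-4 colonies cultured at 37 °C for 24 h, final inoculum 10^6 cells/mL in MHB. Samples from 10 mg/mL DMSO stocks, serially diluted; ampicillin positive control. Incubated 37 °C for 24 h, growth read as absorbance at 595 nm.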

| SMILES | IC50 [µg/mL] | MIC [µg/mL] |
| --- | --- | --- |
| CC1(C)S[C@@H]2[C@H](NC(=O)[C@H](N)c3ccccc3)C(=O)N2[C@H]1C(=O)O [AMPICILLIN] | 0.09 (≈ 0.258 µM) | 0.625 (≈ 1.79 µM) |
| CC[C@@H](C)[C@@H]1NC(=O)CNC(=O)[C@@H](C)N(C)C(=O)[C@H](C(C)C)NC(=O)[C@H]([C@@H](C)O)N(C)C(=O)[C@H](C(C)C)NC(=O)[C@H]([C@@H](C)O)N(C)C(=O)[C@H](C(C)C)NC(=O)CNC(=O)[C@@H](Cc2ccccc2)N(C)C(=O)[C@H](C(C)C)NC(=O)[C@H](CO)NC(=O)[C@H]([C@H](C)CC)N(C)C(=O)[C@H](CO)N(C)C1=O [VERRUCAMIDE A] | 3.59 (≈ 2.54 µM) | 10 (≈ 7.06 µM) |
| CC[C@@H](C)[C@@H]1NC(=O)CNC(=O)[C@@H](C)N(C)C(=O)[C@H](C(C)C)NC(=O)[C@H]([C@@H](C)O)N(C)C(=O)[C@H](C(C)C)NC(=O)[C@H]([C@@H](C)O)N(C)C(=O)[C@H](C(C)C)NC(=O)CNC(=O)[C@@H](Cc2ccccc2)N(C)C(=O)[C@H](C(C)C)NC(=O)[C@H](CO)NC(=O)[C@H](C(C)C)N(C)C(=O)[C@H](CO)N(C)C1=O [VERRUCAMIDE B] (cyclo(GV[NMeT]V[NMeT]V[dNMeA]G[aIle][NMeS][NMeV]SV[dNMeF])) | 5.31 (≈ 3.79 µM) | 20 (≈ 14.3 µM) |
| CC[C@@H](C)[C@H]1C(=O)N[C@@H](CO)C(=O)N[C@@H](C(C)C)C(=O)N(C)[C@H](Cc2ccccc2)C(=O)NCC(=O)N[C@@H](C(C)C)C(=O)N(C)[C@@H]([C@@H](C)O)C(=O)N[C@@H](C(C)C)C(=O)N(C)[C@@H]([C@@H](C)O)C(=O)N[C@@H](C(C)C)C(=O)N(C)[C@H](C)C(=O)NCC(=O)N[C@@H](C(C)C)C(=O)N(C)[C@@H](CO)C(=O)N1C [VERRUCAMIDE C] | 4.45 (≈ 3.17 µM) | 10 (≈ 7.13 µM) |
| CC(C)[C@@H]1NC(=O)[C@H]([C@@H](C)O)N(C)C(=O)[C@H](C(C)C)NC(=O)[C@H]([C@@H](C)O)N(C)C(=O)[C@H](C(C)C)NC(=O)CNC(=O)[C@@H](Cc2ccccc2)N(C)C(=O)[C@H](C(C)C)NC(=O)[C@H](CO)NC(=O)[C@H](C(C)C)N(C)C(=O)[C@H](CO)N(C)C(=O)[C@H](C(C)C)NC(=O)CNC(=O)[C@@H](C)N(C)C1=O [VERRUCAMIDE D] | 9.09 (≈ 6.55 µM) | 40 (≈ 28.8 µM) |
